One block for each molecule: values may come before it. Active and inactive are the calls of the source. The calls are words filed in the database; no cut-off is given here.
What was measured:
[1] = DPPH radical scavenging activity; type: functional
In short: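 Samples dissolved in EtOH and diluted to 500, 100, 50 and 10 µg/mL (concentrations before mixing). Each 20 µL aliquot was mixed immediately with 180 µL DPPH, with an EtOH blank. After 20 min, A517 was read. Scavenging was taken as the fall in DPPH absorbance relative to a sample-free DPPH control. IC50 was interpolated from concentration-inhibition curves as the mean of triplicates.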

[2] = system: PC-12; assay: Neurotrophic effect in rat PC12 cells; type: functional, cell-based
In short: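 PC12 cells without NGF were exposed to test compounds at 1–100 µM and examined for neurotrophic activity.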

[3] = system: PC-12; assay: Neurotrophic effect in rat NGF-induced PC12 cells upto 100 uM; type: functional, cell-based
In short: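 PC12 cells were co-treated with NGF and test compounds at 1–100 µM, then checked for neurotrophic effects.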

SMILES: O=C1C[C@@H](c2ccc(O)c(O)c2)c2c(cc(O)c3c2O[C@H](c2ccc(O)c(O)c2)[C@H](O)C3)O1 [CINCHONAIN IA]
IC50 [1]: 9.4 µM
Activity [2]: inactive
Activity [3]: inactive

SMILES: COC(=O)C[C@@H]1c2cc(O)c(O)cc2Oc2cc(O)c3c(c21)O[C@H](c1ccc(O)c(O)c1)[C@H](O)C3 [CATIGUANIN A]
IC50 [1]: 7.1 µM
Activity [2]: inactive
Activity [3]: inactive

SMILES: Oc1cc(O)c2c(c1)O[C@H](c1ccc(O)c(O)c1)[C@@H](O)C2 [CATECHIN]
IC50 [1]: 10 µM

SMILES: O=C1C[C@H](c2ccc(O)c(O)c2)c2c(cc(O)c3c2O[C@H](c2ccc(O)c(O)c2)[C@H](O)C3)O1 [CINCHONAIN IB]
IC50 [1]: 5.1 µM

SMILES: COC(=O)C[C@H]1c2cc(O)c(O)cc2Oc2cc(O)c3c(c21)O[C@H](c1ccc(O)c(O)c1)[C@H](O)C3 [CATIGUANIN B]
IC50 [1]: 6.7 µM

The next molecules have a lower IC50 [1] than those just listed; values first:

IC50 [1]: 2.3 µM
SMILES: O=C1C[C@@H](c2ccc(O)c(O)c2)c2c(O)cc3c(c2O1)C[C@@H](O)[C@@H](c1ccc(O)c(O)c1)O3 [CINCHONAIN ID]

IC50 [1]: 2.5 µM
SMILES: O=C1C[C@H](c2ccc(O)c(O)c2)c2c(O)cc3c(c2O1)C[C@@H](O)[C@@H](c1ccc(O)c(O)c1)O3 [CINCHONAIN IC]
